Assay results reported in paper PMC4110911 (Bioorganic & medicinal chemistry letters, 2014).

Legend:
PKC = assay: PepTag non-radioactive PKC assay; type: biochemical; details: read-out: IC50 value, PKC; mean ± standard deviation, triplicate
[1] = Distribution of compound in tissues and plasma after chronic oral administration; type: in vivo; details: CD1 mice, oral gavage 5 mg/Kg daily for 75 days, n = 4
Outline: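 CD1 mice: four treated, two untreated. Test compound was given by oral gavage at 5 mg/Kg once daily for 75 days. Brain, pancreas, liver, kidney, lung and plasma were then assayed for the compound by a previously reported procedure. Levels are in µM as mean ± standard deviation; ND = not detectable.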

[2] = test system: liver transaminases, aspartate aminotransferase (AST) and alanine transaminase (ALT); assay: Plasma liver transaminase; type: in vivo; details: mice, 5 mg/kg daily by oral gavage for 75 days, vs control mice

Row | IC50 (PKC) [µM] | Concentration of 3, Kidney [1] [µM] | Concentration of 3, Liver [1] [µM] | Concentration of 3, Pancreases [1] [µM] | Concentration of 3, Plasma [1] [µM] | SMILES | ALT enzyme activity in plasma [2] | AST enzyme activity in plasma [2]
1 | 400 ± 13.7 | – | – | – | – | COc1cc(NCc2cccc3cccnc23)c2nccc(C)c2c1Oc1cccc(C(F)(F)F)c1 [Compound 7] | – | –
2 | 240 ± 21.2 | 16.1 ± 2.1 | 7.1 ± 0.6 | 26.5 ± 6.6 | 4.5 ± 0.3 | COc1cc(NCc2ccc(O)cc2)c2nccc(C)c2c1Oc1cccc(C(F)(F)F)c1 [Compound 3] | No significant difference | No significant difference

Row | SMILES | IC50 (PKC) [µM] | Concentration of 3, Kidney [1] [µM] | Concentration of 3, Liver [1] [µM] | Concentration of 3, Pancreases [1] [µM] | Concentration of 3, Plasma [1] [µM] | ALT enzyme activity in plasma [2] | AST enzyme activity in plasma [2]
4 | CN[C@@H]1C[C@H]2O[C@@](C)([C@@H]1OC)n1c3ccccc3c3c4c(c5c6ccccc6n2c5c31)C(=O)NC4 [Staurosporine, reference compound] | […] | – | – | – | – | – | –
